Assay results: ChEMBL document CHEMBL3853325, “Identification of Inhibitors for the DEDDh Family of Exonucleases and a Unique Inhibition Mechanism by Crystal Structure Analysis of CRN-4 Bound with 2-Morpholin-4-ylethanesulfonate (MES)” (J Med Chem, 2016)
pIC50: −log10 of the molar value. The source made the active and inactive calls. No cut-off for these calls is given here.

How the values were obtained:
[1] = biological target: T1, 3'-5' exonuclease crn-4 (Caenorhabditis elegans) (UniProt Q10905); assay: (§1) Inhibition of GST-tagged Caenorhabditis elegans CRN-4 exonuclease activity expressed in Escherichia coli BL21 (DE3) pLysS preincubated for 10 mins followed by [gamma-32P]ATP labelled 11-nucleotide ssRNA substrate addition for 30 mins by PAGE based autoradiography
T1 sequence (whole entry): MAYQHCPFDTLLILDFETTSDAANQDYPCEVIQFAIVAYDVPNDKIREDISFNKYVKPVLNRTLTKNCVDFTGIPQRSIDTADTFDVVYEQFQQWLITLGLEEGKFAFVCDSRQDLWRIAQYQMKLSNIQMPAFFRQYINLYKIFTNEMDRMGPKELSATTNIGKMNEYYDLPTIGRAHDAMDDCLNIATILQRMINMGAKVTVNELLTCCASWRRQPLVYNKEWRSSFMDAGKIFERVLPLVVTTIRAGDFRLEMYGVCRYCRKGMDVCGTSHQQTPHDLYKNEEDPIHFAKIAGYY

[2] = biological target: T2, Ribonuclease T (Escherichia coli (strain K12)) (UniProt P30014); assay: (§2) Inhibition of 5'-[gamma-32P]ATP-labelled 11-nucleotide ssDNA binding to recombinant Escherichia coli K-12 N-terminal His-tagged RNase T expressed in Escherichia coli BL21-CodonPlus(DE3)-RIPL at 1 mM preincubated for 10 mins followed by substrate addition measured after 20 mins by TBE gel electrophoresis mobility shift assay
T2 sequence (whole entry): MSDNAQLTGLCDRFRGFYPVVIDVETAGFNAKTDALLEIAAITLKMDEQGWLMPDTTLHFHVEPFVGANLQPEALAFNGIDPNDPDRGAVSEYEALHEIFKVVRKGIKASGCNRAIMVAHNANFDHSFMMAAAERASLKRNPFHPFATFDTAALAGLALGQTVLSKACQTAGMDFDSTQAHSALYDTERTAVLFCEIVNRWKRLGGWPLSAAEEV
Outline: (§3)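 Gel-shift assay. Inhibitor was mixed with protein (CRN-4 or RNase T) for 10 min at room temperature, then 20 nM 5′-32P-labelled 11-nt substrate was added (RNA for CRN-4, DNA for RNase T). Buffer: 50 mM Tris-HCl pH 7.0, 120 mM NaCl, 10 mM EGTA, 40 mM EDTA, ±10% DMSO, 20 min at room temperature. Complexes were resolved on 20% TBE gels and read by phosphorimaging.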

[3] = biological target: T1, 3'-5' exonuclease crn-4 (Caenorhabditis elegans); assay: (§4) Inhibition of 5'-[gamma-32P]ATP-labelled 11-nucleotide ssRNA binding to Caenorhabditis elegans GST-tagged CRN-4 expressed in Escherichia coli BL21 (DE3) pLysS at 1 mM preincubated for 10 mins followed by substrate addition measured after 20 mins by TBE gel electrophoresis mobility shift assay; outline: as §3
[4] = biological target: T2, Ribonuclease T (Escherichia coli (strain K12)); assay: (§5) Inhibition of N-terminal His-tagged recombinant Escherichia coli K-12 RNase T exonuclease activity expressed in Escherichia coli BL21-CodonPlus(DE3)-RIPL preincubated for 10 mins followed by [gamma-32P]ATP labelled 11-nucleotide ssDNA substrate addition for 40 mins by PAGE based autoradiography
Mammarenavirus lassaense [5] = assay: Inhibition of Lassa virus N-terminal His-tagged NP exonuclease domain (342 to 569 residues) expressed in Escherichia coli Tuner (DE3) using FAM-labeled 20-nucleotide ssRNA preincubated for 10 mins followed by substrate addition measured after 60 mins by PAGE based […]
Outline: (§6)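 Purified NP exonuclease domain (2 μM), alone or with inhibitor, was incubated with 1 μM 5′-FAM-labelled RNA (20-nt ssRNA or stem-loop with 4-nt 3′ overhang). Buffer: 120 mM NaCl, 2 mM MgCl2, 20 mM Tris-HCl pH 7.0, ±10% DMSO, room temperature, 60 min. Products were run on 20% denaturing gels under UV. Cleavage was quantified across inhibitor concentrations to calculate IC50.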

Mammarenavirus lassaense [6] = assay: (§7) Inhibition of Lassa virus N-terminal His-tagged NP exonuclease domain (342 to 569 residues) expressed in Escherichia coli Tuner (DE3) using 3'-overhang 4-nucleotide stem-loop RNA preincubated for 10 mins followed by substrate addition measured after 60 mins by PAGE based […]; outline: as §6
[7] = as §7; set-up: species or system Mammarenavirus lassaense; outline: as §6
[8] = biological target: 3'-5' exonuclease crn-4 (Caenorhabditis elegans) (UniProt Q10905); assay: as §1; remark: listed apart in the source
[9] = biological target: Ribonuclease T (Escherichia coli (strain K12)) (UniProt P30014); assay: as §2; outline: as §3; remark: listed apart in the source
[10] = biological target: 3'-5' exonuclease crn-4 (Caenorhabditis elegans) (UniProt Q10905); assay: as §4; outline: as §3; remark: listed apart in the source
[11] = biological target: Ribonuclease T (Escherichia coli (strain K12)) (UniProt P30014); assay: as §5; remark: listed apart in the source
Geobacillus phage GBSV1 = assay: Inhibition of recombinant GST-fused Geobacillus phage GBSV1-NSN expressed in Escherichia coli BL21 (DE3) at 10 mM using RNA/DNA as substrate after 15 mins by spectrophotometry relative to control

Compound	INH [1] [mM]	inhibition [2]	inhibition [3]	INH [4] [mM]	INH (Mammarenavirus lassaense [5]) [mM]	INH (Mammarenavirus lassaense [6]) [mM]	inhibition (Mammarenavirus lassaense [6])	pIC50 [7]	INH [8] [mM]	inhibition [9]	inhibition [10]	INH [11] [mM]	inhibition (Geobacillus phage GBSV1) [%]
O=C(O)C1=CC(=C(c2ccc(O)c(C(=O)O)c2)c2ccc(O)c(C(=O)O)c2)C=CC1=O [AURINTRICARBOXYLIC ACID]	0.1	Active	Active	0.01	0.01	0.01	Dose-dependent effect	5.17					
O=C(O)c1cc(SSc2ccc([N+](=O)[O-])c(C(=O)O)c2)ccc1[N+](=O)[O-]	0.1	Active	Active	0.1	1	1							
p-Chloromercuribenzenesulfonate					1	1			0.01	Active	Active	0.01	
O=C(O)CC(O)(CC(=O)O)C(=O)O	> 1			1	1	1							40
O=S(=O)(O)c1cc(O)c2c(O)c(/N=N/c3cccc4ccccc34)c(S(=O)(=O)O)cc2c1	0.01		Active	0.1	0.1	0.1	Dose-dependent effect	4.18					
O=C(N[C@H](CC1CCCCC1)C(=O)O)OCC1c2ccccc2-c2ccccc21	1		Active	1	1	1							
O=C(O)c1cc2cccc([N+](=O)[O-])c2[nH]1	> 1			1	1	1							
O=C(O)c1ccc(Nc2nc(Cl)nc(Cl)n2)cc1-c1c2ccc(=O)cc-2oc2cc(O)ccc12	1			1	1	1							
